The source of these data is the array DNA melting data of Ke et al. (doi:10.1101/2024.01.08.574731).

The nature of data set [1]: folding enthalpy; higher = less favourable; fluorescence melt of hairpins on a sequencing array, two-state fit. The following applies: sodium 0.088 M. Put shortly:
(§1)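 Bootstrapped two-state fits yielded melting temperature and folding enthalpy for library hairpins. Cy3 fluorescence, with annealed Cy3 and quencher oligos, was imaged on a sequenced MiSeq flow cell in 50 mM Na-HEPES pH 8.0, 25 mM NaCl in 2.5 °C steps up to 60 °C, and normalised to pre-quench Cy3 and to control constructs. Four replicates were combined by inverse variance, and fitted temperatures were raised by 9.35 °C to match UV melts.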

Data set [2] can be described thus: melting temperature; fluorescence melt of hairpins on a sequencing array, two-state fit, raised by 9.35 °C to match UV melts. The settings on record: sodium 0.088 M. In short, it runs like this: as §1

GAGTTACGAAAGTACTC (((.(((....)))))): in data set [1], the folding enthalpy is -25.4 kcal/mol. Further, the Tm in data set [2] was determined as 43.2 °C.
The corresponding values for GAGTTACGAAAGTAGCTC (((.(((....))).))) are -34.5 kcal/mol and 51.2 °C.
The corresponding values for GAGTTCCGAAAGGACCTC (((.(((....))).))) are -28.8 kcal/mol and 47.2 °C.
The corresponding values for GAGTTCGGAAACAAACTC (((((.(....).))))) are -27.5 kcal/mol and 34 °C.
As to GAGTTGGGAAACCAATTC ((.((((....)))).)), the folding enthalpy in data set [1] was -28.8 kcal/mol. In data set [2], the Tm is 40 °C.
In the same order, the values of GAGTTGGGAAACTAGCTC (((.(.(....).).))) are -15 kcal/mol and 29 °C.
In the same order, the values of GAGTTTGCGAAAGCACTC (((..(((....)))))) are -15.2 kcal/mol and 34.1 °C.
As to GAGTTTGGAAACAGACTC ((((.((....)).)))), in data set [1], the folding enthalpy was -28.3 kcal/mol. Also, the Tm in data set [2] amounted to 41.1 °C.
The corresponding values for GAGTTTGGAAACGAATTC ((.((.(....).)).)) are -18.4 kcal/mol and 33.5 °C.
Turning to GATAAACCGAAAGGTATC (((..(((....)))))), the folding enthalpy in data set [1] is -13.9 kcal/mol. For the same sequence, the Tm in data set [2] came out at 30 °C.
With GATAAAGGAAACTTTATC (((((((....))))))), the folding enthalpy in data set [1] is -31.7 kcal/mol. For the same sequence, the Tm in data set [2] stood at 44.4 °C.
In the same order, the values of GATAACGAAAGTTGATC ((((((....))).))) are -11.2 kcal/mol and 27.6 °C.
The corresponding values for GATAACGGAAACGCTATC ((((.((....)).)))) are -29.5 kcal/mol and 34.4 °C.
The corresponding values for GATAAGGCGAAAGCCATC (((..(((....)))))) are -9.19 kcal/mol and 29.6 °C.
For GATAATGAAAATTATC ((((((....)))))), the folding enthalpy in data set [1] is -20.5 kcal/mol. Besides, in data set [2], the Tm amounted to 37.9 °C.
Regarding GATACACGAAAGTGCATC (((.(((....))).))), the folding enthalpy in data set [1] is -23.7 kcal/mol. Also, the Tm in data set [2] came out at 44.2 °C.
The corresponding values for GATACCCGAAAGGGATC (((.(((....)))))) are -16.1 kcal/mol and 42.1 °C.
In the same order, the values of GATACCGAAAGGTACATC ((((((....)))..))) are -10.4 kcal/mol and 26.9 °C.
In the same order, the values of GATACCGAAAGGTATC ((((((....)))))) are -38.6 kcal/mol and 62.5 °C.
On to GATACCGAAAGGTCAATC ((((((....)))..))), for which the folding enthalpy in data set [1] is -8.3 kcal/mol. In addition, the Tm in data set [2] stood at 21.7 °C.
The corresponding values for GATACCGAAAGGTTCATC ((((((....)))..))) are -12.4 kcal/mol and 32 °C.
The corresponding values for GATACCGGAAACGGTACC (.(((((....))))).) are -13.6 kcal/mol and 38.8 °C.
In the same order, the values of GATACGACGAAAGTCATC (((..(((....)))))) are -10.6 kcal/mol and 24.6 °C.
Consider GATACGGGAAACTGTATC (((((.(....).))))), for which the folding enthalpy in data set [1] is -37.1 kcal/mol. In data set [2], the Tm is 43.8 °C.
In the same order, the values of GATACTGGAAACAGTATC (((((((....))))))) are -40.4 kcal/mol and 54.6 °C.
In the same order, the values of GATACTGGAAACGGTATC (((((.(....).))))) are -30.4 kcal/mol and 42.7 °C.
The corresponding values for GATAGAGGAAACTCTGTC ((.((((....)))).)) are -32.1 kcal/mol and 38 °C.
Consider GATAGCGAAAGCTATATC ((((((....)))..))), for which the folding enthalpy in data set [1] is -14.3 kcal/mol. Besides, the Tm in data set [2] was 46.6 °C.
The corresponding values for GATAGCGAAAGCTATC ((((((....)))))) are -33 kcal/mol and 61.3 °C.
The corresponding values for GATAGCGAAAGCTCAATC ((((((....)))..))) are -10.4 kcal/mol and 21.7 °C.
As for GATAGCGAAAGCTCTATC ((((((....)))..))), the folding enthalpy in data set [1] is -11.1 kcal/mol. Also, in data set [2], the Tm is 26.4 °C.
With GATAGCGAAAGCTTCATC ((((((....)))..))), the folding enthalpy in data set [1] was -12 kcal/mol. Also, the Tm in data set [2] amounted to 28.3 °C.
In the same order, the values of GATAGCGGAAACGCTACC (.(((((....))))).) are -12.1 kcal/mol and 40.4 °C.
The corresponding values for GATAGCGGAAACGCTGTC ((.((((....)))).)) are -25 kcal/mol and 52.2 °C.
For the sequence GATAGGCGAAAGCCCATC (((.(((....))).))), the folding enthalpy in data set [1] is -13.8 kcal/mol. For the same sequence, the Tm in data set [2] is 37.7 °C.
In the same order, the values of GATAGGCGAAAGCCGATC (((.(((....))).))) are -16.8 kcal/mol and 55.5 °C.
In the same order, the values of GATAGGGCGAAAGCCATC (((..(((....)))))) are -9.11 kcal/mol and 31.2 °C.
